Measured values from article PMC11303814 (Nature Communications, 2024).
Positions count from the first letter of the chain named.

What was measured:
Format in all cases: cell-based
[1] = target: T1, rP2X7-R125A/Q143A (Rattus norvegicus, UniProt Q64663, Q143A/R125A); assay: TEVC deactivation time; conditions: after 100 μM ATP or 10 μM BzATP
T1 sequence (Q64663 1-595 R125A/Q143A): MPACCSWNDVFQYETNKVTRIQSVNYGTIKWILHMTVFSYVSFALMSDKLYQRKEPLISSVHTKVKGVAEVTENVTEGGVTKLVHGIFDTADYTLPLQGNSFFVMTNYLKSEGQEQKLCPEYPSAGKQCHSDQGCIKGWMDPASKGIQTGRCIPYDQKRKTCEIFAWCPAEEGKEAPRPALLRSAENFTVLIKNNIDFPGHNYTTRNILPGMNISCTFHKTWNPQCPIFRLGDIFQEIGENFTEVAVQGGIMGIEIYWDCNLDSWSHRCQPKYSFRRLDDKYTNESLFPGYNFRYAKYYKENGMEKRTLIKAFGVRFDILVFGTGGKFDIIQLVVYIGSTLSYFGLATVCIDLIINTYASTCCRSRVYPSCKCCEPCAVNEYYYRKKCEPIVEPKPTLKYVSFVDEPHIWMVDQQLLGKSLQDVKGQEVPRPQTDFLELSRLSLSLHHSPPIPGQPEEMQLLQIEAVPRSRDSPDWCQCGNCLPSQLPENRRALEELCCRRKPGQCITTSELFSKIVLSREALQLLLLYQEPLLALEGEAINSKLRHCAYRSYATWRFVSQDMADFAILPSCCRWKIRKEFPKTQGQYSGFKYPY
Summary of the method: (§1)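 Xenopus oocytes injected with 50 nL of 10 ng/µL mutant rP2X7 mRNA, expressed ~20 h, clamped in pH 7.4 HEPES buffer with 0.1 mM flufenamic acid and EDTA. Currents were evoked by 100 µM ATP or 10 µM BzATP. τ is the time for current to return to 63% of baseline after agonist removal, from a one- or two-phase decay fit. Done in triplicate over first to third applications per oocyte; mean ± SD.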

[2] = target: T2, rP2X7-Q143A (Rattus norvegicus, UniProt Q64663, Q143A); assay: TEVC dose response; conditions: read-out: EC50 (apparent affinity), mean ± SD, triplicate
T2 sequence (Q64663 1-595 Q143A): T1 sequence (Q64663 1-595 R125A/Q143A) with A125R
Summary of the method: (§2)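 TEVC was run on Xenopus oocytes ~20 h after injection of wild-type or mutant rP2X7 mRNA, in pH 7.4 HEPES buffer with 0.1 mM flufenamic acid. Receptors were facilitated at 100 µM before recording. Dilution series: ATP 1.5 mM–2 µM (7 points), BzATP 300–0.14 µM (8 points). Responses were normalized to the largest concentration, fitted by nonlinear regression for EC50, and averaged across triplicates (mean ± SD).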

[3] = target: T3, rP2X7-R125A/I214A (Rattus norvegicus, UniProt Q64663, I214A/R125A); assay: TEVC dose response; conditions: read-out: EC50 (apparent affinity), mean ± SD, triplicate
T3 sequence (Q64663 1-595 R125A/I214A): T1 sequence (Q64663 1-595 R125A/Q143A) with A143Q, I214A
Summary of the method: as §2

[4] = target: T2, rP2X7-Q143A; assay: TEVC deactivation time; conditions: after 100 μM ATP or 10 μM BzATP
Summary of the method: as §1

[5] = target: T4, rP2X7 K127A (Rattus norvegicus, UniProt Q64663, K127A); assay: TEVC dose response; conditions: read-out: EC50 (apparent affinity), mean ± SD, triplicate
T4 sequence (Q64663 1-595 K127A): T1 sequence (Q64663 1-595 R125A/Q143A) with A125R, K127A, A143Q
Summary of the method: as §2

Row | deactivation lifetime τ [1] | EC50 [2] | EC50 [3] | deactivation lifetime τ [4] | EC50 [5] | Molecule
1 | 1.8 ± 0.1 s | 113 ± 30 µM | 77 ± 10 µM | 1.2 ± 0.1 s | 22 ± 3 µM | Nc1ncnc2c1ncn2[C@@H]1O[C@H](COP(=O)(O)OP(=O)(O)OP(=O)(O)O)[C@@H](O)[C@H]1O [ATP]
2 | 2.5 ± 1.1 s | 8.5 ± 3.2 µM | 14 ± 2 µM | 7.1 ± 0.6 s | 2.9 ± 0.4 µM | BzATP
